Experimental data from PMC5197073 (Theranostics, 2017).

Key:
[1] = Intratumoral drug concentration and distribution by MALDI-MSI in C38 tumors; assay type: in vivo, mouse; conditions: 100 mg/kg p.o. for two weeks
C38 tumors = assay: Microvessel areas; assay type: in vivo, mouse; conditions: C38 model, 100 mg/kg p.o. for two weeks; P<0.03
[2] = Intratumoral drug concentration and distribution by MALDI-MSI in C26 tumors; assay type: in vivo, mouse; conditions: for intratumoral drug distribution (MALDI-MSI): C26 tumors, 100 mg/kg p.o. for two weeks
[3] = test system: C38 mouse colorectal carcinoma; assay: In vivo growth inhibition of s.c. C38 tumors; conditions: C57Bl/6 mice, 100 mg/kg p.o. 5 times a week for two weeks; vs vehicle; P=0.0048
Summary of the method: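 C38 fragments, kept by serial s.c. passage, cut into 5×5×5 mm cubes and implanted into the backs of anaesthetised 8-week-old female C57Bl/6 mice. Dosing started on day 13, once daily by feeding tube, 5 days/week. Vehicle was 2% carboxymethylcellulose with 2 mg/mL methyl-4-hydroxybenzoate, also given to controls. Calipers were used three times weekly, with volume = length × width² × π/6.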

[4] = test system: C38 mouse colorectal carcinoma; conditions: C57Bl/6 mice; previously published study; ref [38]; cited from earlier work
desmin = assay: Pericyte desmin expression in C26 tumors; assay type: in vivo, mouse; conditions: C26 model, 100 mg/kg p.o. for two weeks; sunitinib P=0.0135, motesanib P<0.05
PDGFRβ = conditions: ref [18]; cited from earlier work
C26 tumors = assay: Intratumoral hypoxia; assay type: in vivo, mouse; conditions: C26 model, 100 mg/kg p.o. for two weeks; P=0.0152

Compound: CNC(=O)c1cc(Oc2ccc(NC(=O)Nc3ccc(Cl)c(C(F)(F)F)c3)cc2)ccn1 [sorafenib]
- intratumoral drug distribution (MALDI-MSI) [1]: trace-level
- intratumoral microvessel areas (antivascular/antiangiogenic effect) (C38 tumors): no significant
- intratumoral drug distribution (MALDI-MSI) [2]: Only traces
- C38 tumor growth inhibition [3]: no significant tumor growth inhibitory

Compound: Clc1ccc(Nc2nnc(Cc3ccncc3)c3ccccc23)cc1 [vatalanib]
- intratumoral drug distribution (MALDI-MSI) [1]: well-distributed
- intratumoral drug concentration vs untreated controls ([1]; P=0.0006): significantly higher
- intratumoral vatalanib concentration ([1]; C57Bl/6 mice, P=0.0025 vs C26): 0.116 µmol/mL
- intratumoral microvessel areas (antivascular/antiangiogenic effect) (C38 tumors): significant decrease
- intratumoral drug distribution (MALDI-MSI) [2]: Only traces
- C38 tumor burdens [4]: significantly decreased
- C38 tumor growth inhibition [3]: robust and significant growth-inhibitory effect

Compound: Cc1ccc(Nc2nccc(N(C)c3ccc4c(C)n(C)nc4c3)n2)cc1S(N)(=O)=O [pazopanib]
- intratumoral drug distribution (MALDI-MSI) [1]: trace-level
- intratumoral microvessel areas (antivascular/antiangiogenic effect) (C38 tumors): no significant
- intratumoral drug distribution (MALDI-MSI) [2]: inhomogeneous
- C38 tumor growth inhibition [3]: no significant tumor growth inhibitory

Compound: CCN(CC)CCNC(=O)c1c(C)[nH]c(/C=C2\C(=O)Nc3ccc(F)cc32)c1C [sunitinib]
- intratumoral drug distribution (MALDI-MSI) [1]: well-distributed
- intratumoral microvessel areas (antivascular/antiangiogenic effect) (C38 tumors): significant
- intratumoral drug distribution (MALDI-MSI) [2]: homogeneously distributed
- rank of intratumoral concentration among the five RTKIs ([2]; mouse, in vivo, po, 100 mg/kg): highest values
- pericyte desmin expression (desmin): suppressed
- IC50 value against PDGFRβ, rank among the tested RTKIs (PDGFRβ): lowest IC50 value
- intratumoral hypoxia (C26 tumors): significantly increased
- C38 tumor growth inhibition [3]: significant antitumor

Compound: CC1(C)CNc2cc(NC(=O)c3cccnc3NCc3ccncc3)ccc21 [motesanib]
- intratumoral drug distribution (MALDI-MSI) [1]: trace-level
- intratumoral microvessel areas (antivascular/antiangiogenic effect) (C38 tumors): no significant
- intratumoral drug distribution (MALDI-MSI) [2]: inhomogeneous
- pericyte desmin expression (desmin): significantly decreased
- C38 tumor growth inhibition [3]: no significant tumor growth inhibitory
